HCT116 bCat-KO = beta-catenin-lacking colon tumor cell growth suppression; HCT116 beta-catenin knockout viability, CellTiter-Glo, 60 h; active compounds read low; viability, % at 10 µM; 140,000 tested, 1.5% active; AID 818;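 active = viability at or under a set limit, the compound median less 4 SD, cut at about 6% in these data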
HCT116 PTEN-null = growth suppressors of cells with PTEN tumor suppressor deletion. viability, % at 10 µM. AID 827. HCT116 PTEN-null viability, CellTiter-Glo, 60 h; active compounds read low. 140,000 tested, 1.2% active;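 active = viability at or below a set limit, 4 SD under the median of all tested compounds, cut at about 3.7% in these data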;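 also: PTEN knockout HCT116 line with beta catenin targeted HCT116 as companion control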
Pyk2 oligo antag = blocks oligomerization of human Pyk2 in cells; Q14289; Q293 cells, Pyk2 FERM NanoBiT luminescence; active compounds read low; z-score (the deposit names both 25 µM and 10 µM); 99,000 tested, 0.83% active;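 active = Z-score of -3 or lower, scaled per plate to the spread of control and sample wells; inactive = z-score above -3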;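 also: negative z-score means lost luminescence so less FERM oligomerization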
Fibroblast inh = blocks proliferation of human lung fibroblasts; LL 47 human lung fibroblast viability, ATP luminescence; active compounds read low; viability, % at 10 µM; 85,000 tested, 1.1% active; AID 719;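 active = viability at or below 50% in the single dose screen; inactive = viability above 50%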;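 also: compound exposure lasted 72 h before the ATP readout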
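Test system: LL 47 human lung fibroblasts / Quantity: 1,150 cells in each well / Medium: IMEM growth medium with 15% fetal bovine serum / Incubation: 72 h compound exposure at 37 °C after overnight plating / Detection: CellTiter-Glo luminescence measuring cellular ATP / Read-out: % viability versus median cells-only luminescence / Benchmarks: cell-only wells, no compound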
H69AR growth 86K = growth inhibitors of human H69AR lung tumor cells. H69AR lung tumor viability, ATP luminescence, 72 h; active compounds read low. viability, % at 10 µM. 85,000 tested, 6% active. AID 598;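 active = viability at or below 40%; inactive = viability above 40%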;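 also: multidrug resistant small cell line overexpressing MRP-1 efflux transporter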
HUVEC inhibit = inhibitors of human endothelial cell proliferation; HUVEC proliferation, CellTiter-Glo luminescence, 72 h; active compounds read low; viability, % at 10 µM (by protocol); 86,000 tested, 1.1% active; AID 648;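 active = viability at or below 30%; inactive = viability above 30%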
Large screens that a line does not name were inactive. Shown is part of a subset that was picked to be rich in hits.

COc1ccc(CCN2CCC(Nc3nc4ccccc4n3Cc3ccc(F)cc3)CC2)cc1	HCT116 bCat-KO 1.0, HCT116 PTEN-null 1.2, Fibroblast inh 2.1, H69AR growth 86K 1.5, HUVEC inhibit 1.9 (no result: Pyk2 oligo antag)
CCOC(=O)N1CCN(S(=O)(=O)c2ccc(C(=O)NNc3nc4ccc(Cl)cc4s3)cc2)CC1	HCT116 bCat-KO 4.4, HCT116 PTEN-null 3.6 (no result: Pyk2 oligo antag, Fibroblast inh, H69AR growth 86K, HUVEC inhibit)
O=C(Nc1ccc(-c2nc3ccc(NC(=O)c4cccs4)cc3[nH]2)cc1)c1cccs1	Fibroblast inh 41.3, H69AR growth 86K 3.1, HUVEC inhibit 4.1
OCC1CCCN1C(=S)Nc1ccccc1 (configuration not stated)	none (no result: Fibroblast inh, H69AR growth 86K, HUVEC inhibit)
CC(c1ccccc1C(O)c1ccccc1)N(C)C (configuration not stated)	none (no result: Fibroblast inh, H69AR growth 86K, HUVEC inhibit)
Clc1ccc(-c2csc3ncnc(NCCN4CCOCC4)c23)cc1	none
Cc1cc(C)n(-c2nc(SCCN(C)C)c3c4c(sc3n2)COC(C)(C)C4)n1	HCT116 bCat-KO 1.9, HCT116 PTEN-null 3.3 (no result: Fibroblast inh, H69AR growth 86K, HUVEC inhibit)
CCOC(=O)c1[nH]c(C)c(C(=O)N2CCc3ccccc32)c1C	Fibroblast inh 48.9, H69AR growth 86K 25.6
CCNc1nc(NCC)nc(-n2nc(C)cc2C)n1	H69AR growth 86K 4.7
Cc1ccc(Cc2nnc3n(-c4ccccc4)nc(C(=O)c4ccccc4)n3c2=O)cc1	H69AR growth 86K 21.1
CC(Cc1ccccc1)C(=O)N(C)Cc1cccnc1 (configuration not stated)	none (no result: Pyk2 oligo antag, Fibroblast inh, H69AR growth 86K, HUVEC inhibit)
CCc1ccc(C(=O)COC(=O)C(CCSC)NC(=O)c2ccccc2)cc1 (configuration not stated)	none (no result: Pyk2 oligo antag, Fibroblast inh, H69AR growth 86K, HUVEC inhibit)
Cc1cc(C(=O)OCC(=O)N2CCN(C(=O)c3ccco3)CC2)c(C)n1-c1ccc(F)cc1	none
Cn1c(CCN2CCN(c3ccccc3)CC2)nc2cc(NC(=O)c3ccco3)ccc21	H69AR growth 86K 21
c1ccc(CNc2ncnc3c2oc2ccccc23)nc1	none
CCN1CCCC1CNC(=O)c1nn(-c2ccc(C)cc2)c(=O)c2c1c1ccccc1n2C (configuration not stated)	Fibroblast inh 46, HUVEC inhibit 25 (no result: HCT116 bCat-KO, HCT116 PTEN-null, Pyk2 oligo antag)
c1ccc(CNc2ncnc3c2cnn3Cc2ccccc2)cc1	H69AR growth 86K 26
COc1ccc(-c2cc(C(F)(F)F)nc(SCC(=O)Nc3sc4c(c3C#N)CCC4)n2)cc1	none (no result: Fibroblast inh, H69AR growth 86K, HUVEC inhibit)
Nc1nnc(SCC(=O)NN2C(=O)NC3(CCCCC3)C2=O)s1	none (no result: Pyk2 oligo antag, Fibroblast inh, H69AR growth 86K, HUVEC inhibit)
O=c1c2cnn(-c3ccc(F)cc3)c2ncn1Cc1ccccc1	none
Cc1cc(N2CCN(Cc3ccccc3)CC2)n2nc(C)c(-c3ccccc3)c2n1	H69AR growth 86K 19.2
Cc1ccc(N(CC(=O)Nc2ccc3c(c2)OCCO3)S(=O)(=O)c2c(C)n[nH]c2C)cc1	Pyk2 oligo antag -3.49
CCn1c(SCC(=O)Nc2ncc(C(F)(F)F)cc2Cl)nnc1-c1cccc(C)c1	none (no result: Pyk2 oligo antag, Fibroblast inh, H69AR growth 86K, HUVEC inhibit)
COc1ccc(C2c3c(oc4ccccc4c3=O)C(=O)N2c2ccccn2)cc1OC (configuration not stated)	H69AR growth 86K 26 (no result: HCT116 bCat-KO, HCT116 PTEN-null, Pyk2 oligo antag)
COC(=O)CSc1nc(N)c2c3c(sc2n1)C(c1ccccc1)SC(c1ccccc1)C3 (configuration not stated)	HCT116 bCat-KO 1.1, HCT116 PTEN-null 0.7 (no result: Pyk2 oligo antag, Fibroblast inh, H69AR growth 86K, HUVEC inhibit)
COCCN(CC(=O)Nc1ccccc1)S(=O)(=O)c1ccc(S(=O)(=O)N2CCCC2)cc1	none
Cc1ccc(C(=O)CSc2nnc(-c3cccnc3)n2N)cc1	H69AR growth 86K 27
Cc1cc(C(=O)N/N=C/c2cccc([N+](=O)[O-])c2)c(C)n1-c1ccccc1	none (no result: Pyk2 oligo antag, Fibroblast inh, H69AR growth 86K, HUVEC inhibit)
CCSc1nccc(-c2nn(-c3ccc(C)cc3)ccc2=O)n1	H69AR growth 86K 18
N#C/C(=C\Nc1ccccc1O)c1nc2ccccc2o1	Pyk2 oligo antag -3.4 (no result: Fibroblast inh, H69AR growth 86K, HUVEC inhibit)
COc1ccc2c(c1)-c1c(sn(-c3ccc(OC)c(OC)c3)c1=S)C(C)(C)N2	none (no result: Fibroblast inh, H69AR growth 86K, HUVEC inhibit)
COc1ccc(-c2c(C)nn3c(N4CCN(Cc5ccccc5)CC4)cc(C)nc23)cc1OC	H69AR growth 86K 16.6 (no result: Pyk2 oligo antag)
C=CCn1c(C)cc(C(=O)CSc2n[nH]c(N)n2)c1C	none
Cc1ccc(-c2csc3ncnc(NCCN4CCOCC4)c23)cc1	H69AR growth 86K 26.6
Cc1ccc(N2CCN(CCc3nc4cc(NC(=O)c5ccco5)ccc4n3C)CC2)cc1	H69AR growth 86K 6.6
Cc1ccc(-n2nc(C(=O)N3CCN(C)CC3)c3c4ccccc4n(C)c3c2=O)cc1	none (no result: HCT116 bCat-KO, HCT116 PTEN-null)
CCCc1sc(N/N=C/c2ccccn2)nc1-c1ccc(F)cc1	HCT116 bCat-KO 3.2, HCT116 PTEN-null 3.1, Fibroblast inh 19.3, H69AR growth 86K 13.1, HUVEC inhibit 14.7
C=CCc1ccccc1OCC(=O)N/N=C/c1ccc(OC(C)=O)cc1OC(C)=O	none (no result: Pyk2 oligo antag, Fibroblast inh, H69AR growth 86K, HUVEC inhibit)
